The values that follow come from ChEMBL document CHEMBL1949558, “Hypoxylonols C-F, benzo[j]fluoranthenes from Hypoxylon truncatum” (J Nat Prod, 2012).

SMILES strings stand for the structures.

Experiment [1] relates to HUVEC. Put plainly: Antiangiogenic activity in HUVEC assessed as inhibition of cell proliferation after 72 hrs by MTT assay. Type of experiment: functional, cell-based. The note with it: Homo sapiens. Put shortly:
(§1)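 Cells were purchased and seeded at 3000/well on collagen-coated plates for 3 h at 37 °C, 5% CO2: HUVECs in EGM-2, HUAECs in EGM-2MV. The medium was then swapped to 1% FBS-EBM-2 for 21 h. VEGF (1 nM) and samples were added for 72 h. Proliferation was read with WST-8 at 450 nm, and inhibition was expressed as IC50.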
For orientation: Tetrazolium assays rely on reduction of a dye to a coloured formazan, in cell work by metabolically active cells.

Experiment [2] can be described thus: Antiangiogenic activity in HUAEC assessed as inhibition of cell proliferation after 72 hrs by MTT assay. The class given is functional. To be noted: Homo sapiens. Put shortly: as §1

For orientation: IC50 means the concentration needed to halve the response being measured. As to `O=C1C[C@H]2C(=C3c4c2ccc(O)c4[C@H](O)C[C@@H]3O)c2cccc(O)c21` [HYPOXYLONOL F], the figures for the concentration for half-maximal inhibition (IC50) in experiment [1] and in experiment [2] were 17 µM and 14 µM, respectively.

For `CCO[C@@H]1C[C@H](O)C2=C3c4cccc(O)c4C(=O)C[C@@H]3c3ccc(O)c1c32` [HYPOXYLONOL D], the results for the IC50 in experiment [1] and in experiment [2] were 6.9 µM and 6.1 µM, respectively.

In the case of `CCO[C@H]1C[C@H](O)C2=C3c4cccc(O)c4C(=O)C[C@@H]3c3ccc(O)c1c32` [HYPOXYLONOL A], the 50% inhibitory concentration (IC50) is 15 µM in experiment [1] and 16 µM in experiment [2].

On to `CO[C@@H]1C[C@H](O)C2=C3c4cccc(O)c4C(=O)C[C@@H]3c3ccc(O)c1c32` [HYPOXYLONOL E], for which the IC50 in experiment [1] turned out to be 7.4 µM; in experiment [2] it was 4.1 µM.

As to `CO[C@H]1C[C@H](O)C2=C3c4cccc(O)c4C(=O)C[C@@H]3c3ccc(O)c1c32` [HYPOXYLONOL B], the IC50 in experiment [1] and in experiment [2] was 24 µM throughout.

As for `O=C1C[C@H]2C(=C3c4c2ccc(O)c4[C@@H](O)C[C@@H]3O)c2cccc(O)c21` [HYPOXYLONOL C], the half-maximal inhibitory concentration (IC50) in experiment [1] came out at 21 µM; in experiment [2] it was 16 µM.
